pIC50: −log10 of the molar value. Calls of active or inactive are those of the source. The calls are words filed in the database; no cut-off is given here.
What was measured:
[1] = test system: dsDNA; experiment: Binding affinity to 5'-ACTTATTCCATATAGA-3'/3'-TGAATAAGGTATATCT-5' dsDNA (unknown origin) assessed as change in melting temperature at 2.5 uM by spectrophotometric method; type: nucleic-acid assay
[2] = test system: dsDNA; experiment: Binding affinity to 5'-ACTTATCCACTATAGA-3'/3'-TGAATAGGTGATATCT-5' dsDNA (unknown origin) assessed as change in melting temperature at 2.5 uM by spectrophotometric method; type: nucleic-acid assay
[3] = biological target: T1, Histone acetyltransferase p300 (Homo sapiens, UniProt Q09472); experiment: Inhibition of p300 (unknown origin) using H3 peptide and acetyl-coA as substrate by fluorometric assay
Summary of the method: (§1)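 Fluorometric HAT kit assay with recombinant p300 core domain as enzyme and acetyl-CoA plus H3 histone peptide as substrates. Effectors were tested at 1 and 5 μM. HeLa nuclear extract served as positive control, and 0.5% DMSO was set as 100% activity.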

[4] = test system: A549; experiment: Antiproliferative activity against human A549 cells at 0.1 to 10 uM after 96 hrs by WST8 assay; type: functional, cell-based
Summary of the method: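 Cells seeded at 5×10^3 per well and grown 24 h at 37°C, 5% CO2. A549 medium was DMEM with 10% FBS and 2 mM L-glutamine. SW620 medium had 10% FBS and 1% penicillin/streptomycin. Medium was then replaced with conjugate at 0.1, 1, 5 or 10 μM for 96 h. WST-8 reagent was added and absorbance read at 450 nm. Results are mean ± SD.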

[5] = biological target: T1, Histone acetyltransferase p300; experiment: Inhibition of p300 (unknown origin) at 1 to 5 uM sing H3 peptide and acetyl-coA as substrate by fluorometric assay
Summary of the method: as §1, with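 “substrates. Released CoA-SH reacts with a developer, read at Ex/Em 535/587 nm.” for “substrates.”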

T1 sequence (Q09472 whole entry, the tested form may be a part): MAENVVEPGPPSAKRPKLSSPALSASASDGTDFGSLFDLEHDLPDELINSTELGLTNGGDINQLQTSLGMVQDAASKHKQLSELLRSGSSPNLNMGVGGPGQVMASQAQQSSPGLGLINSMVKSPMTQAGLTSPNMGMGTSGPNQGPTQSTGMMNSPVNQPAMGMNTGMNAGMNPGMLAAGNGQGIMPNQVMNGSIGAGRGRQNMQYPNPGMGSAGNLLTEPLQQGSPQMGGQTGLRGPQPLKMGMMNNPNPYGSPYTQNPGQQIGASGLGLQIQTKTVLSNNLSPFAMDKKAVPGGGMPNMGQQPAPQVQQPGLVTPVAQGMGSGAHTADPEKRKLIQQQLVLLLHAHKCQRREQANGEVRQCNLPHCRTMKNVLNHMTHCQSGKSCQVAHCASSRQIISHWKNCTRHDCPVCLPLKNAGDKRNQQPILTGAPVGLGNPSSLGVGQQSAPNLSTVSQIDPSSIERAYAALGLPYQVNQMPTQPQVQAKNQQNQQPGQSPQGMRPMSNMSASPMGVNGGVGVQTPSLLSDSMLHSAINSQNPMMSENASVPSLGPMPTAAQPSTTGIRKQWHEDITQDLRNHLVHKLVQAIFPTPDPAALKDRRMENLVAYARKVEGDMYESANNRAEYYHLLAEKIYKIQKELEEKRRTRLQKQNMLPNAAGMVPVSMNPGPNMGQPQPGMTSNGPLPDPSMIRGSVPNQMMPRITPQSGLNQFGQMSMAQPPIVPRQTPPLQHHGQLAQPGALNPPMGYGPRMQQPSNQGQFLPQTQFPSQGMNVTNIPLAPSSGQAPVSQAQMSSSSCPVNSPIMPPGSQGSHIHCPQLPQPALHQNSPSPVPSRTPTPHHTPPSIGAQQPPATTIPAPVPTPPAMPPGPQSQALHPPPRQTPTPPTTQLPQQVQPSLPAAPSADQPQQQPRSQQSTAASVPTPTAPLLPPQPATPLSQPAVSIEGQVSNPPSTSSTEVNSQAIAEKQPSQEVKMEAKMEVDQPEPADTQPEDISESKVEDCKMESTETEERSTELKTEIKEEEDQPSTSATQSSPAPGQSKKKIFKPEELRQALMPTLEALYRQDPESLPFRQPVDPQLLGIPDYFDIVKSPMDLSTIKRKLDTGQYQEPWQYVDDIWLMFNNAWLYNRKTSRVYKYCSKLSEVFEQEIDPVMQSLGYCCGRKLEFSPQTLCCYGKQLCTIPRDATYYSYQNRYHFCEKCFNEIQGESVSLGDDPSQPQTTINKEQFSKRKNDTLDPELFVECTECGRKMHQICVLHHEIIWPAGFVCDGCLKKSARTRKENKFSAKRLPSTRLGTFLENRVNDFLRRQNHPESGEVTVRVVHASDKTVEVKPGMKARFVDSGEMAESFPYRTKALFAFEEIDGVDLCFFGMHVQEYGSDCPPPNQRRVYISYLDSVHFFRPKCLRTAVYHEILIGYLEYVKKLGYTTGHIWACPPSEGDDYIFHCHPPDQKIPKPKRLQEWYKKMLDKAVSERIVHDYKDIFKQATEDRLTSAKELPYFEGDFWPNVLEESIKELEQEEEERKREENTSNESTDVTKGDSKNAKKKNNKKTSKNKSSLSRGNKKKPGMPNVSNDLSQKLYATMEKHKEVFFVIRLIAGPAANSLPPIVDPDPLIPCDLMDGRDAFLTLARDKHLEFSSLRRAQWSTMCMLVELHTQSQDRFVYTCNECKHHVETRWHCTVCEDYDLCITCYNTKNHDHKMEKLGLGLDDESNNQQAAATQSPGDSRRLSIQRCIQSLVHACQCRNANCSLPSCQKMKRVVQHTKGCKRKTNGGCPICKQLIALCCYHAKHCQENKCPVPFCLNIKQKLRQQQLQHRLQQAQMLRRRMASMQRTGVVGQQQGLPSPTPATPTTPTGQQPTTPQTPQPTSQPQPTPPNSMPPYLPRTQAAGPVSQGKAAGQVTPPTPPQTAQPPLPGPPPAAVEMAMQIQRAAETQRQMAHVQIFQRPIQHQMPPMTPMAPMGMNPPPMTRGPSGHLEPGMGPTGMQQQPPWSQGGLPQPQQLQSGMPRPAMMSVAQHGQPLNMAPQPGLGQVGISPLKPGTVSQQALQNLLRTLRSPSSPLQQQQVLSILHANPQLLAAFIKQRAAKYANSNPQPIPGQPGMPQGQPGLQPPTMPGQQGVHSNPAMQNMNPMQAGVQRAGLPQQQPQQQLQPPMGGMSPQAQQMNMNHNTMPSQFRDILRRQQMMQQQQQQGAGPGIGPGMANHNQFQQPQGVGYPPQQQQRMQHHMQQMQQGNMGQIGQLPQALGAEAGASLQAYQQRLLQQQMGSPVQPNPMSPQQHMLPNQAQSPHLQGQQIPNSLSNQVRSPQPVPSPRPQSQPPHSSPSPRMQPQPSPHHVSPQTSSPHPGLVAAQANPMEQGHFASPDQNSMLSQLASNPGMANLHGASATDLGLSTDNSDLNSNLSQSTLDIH

| inhibition [3] | SMILES | Activity [4] | also measured |
| --- | --- | --- | --- |
| – | CC1=NN(c2ccc(C(=O)NCCOCCOCC(=O)NCCOCCOCC(=O)Nc3cc(C(=O)Nc4cn(C)c(C(=O)Nc5cn(C)c(C(=O)Nc6cc(C(=O)NCCCC(=O)Nc7cc(C(=O)Nc8cc(C(=O)Nc9cc(C(=O)Nc%10cc(C(=O)NCCCN(C)C)n(C)c%10)n(C)c9)n(C)c8)n(C)c7)n(C)c6)n5)n4)n(C)c3)cc2)C(=O)/C1=C/c1ccc(-c2cc(C)c(C)cc2[N+](=O)[O-])o1 | Active | ΔTm [1]: 18.4 °C; ΔTm [2]: 12.2 °C; pIC50 [3]: 5.38 to 5.41 |
| – | CC(=O)Nc1cc(C(=O)Nc2cn(C)c(C(=O)Nc3cn(C)c(C(=O)Nc4cc(C(=O)NCCCC(=O)Nc5cc(C(=O)Nc6cc(C(=O)Nc7cc(C(=O)Nc8cc(C(=O)NCCCN(C)C)n(C)c8)n(C)c7)n(C)c6)n(C)c5)n(C)c4)n3)n2)n(C)c1 | inactive | inhibition [5]: inactive |
| Dose-dependent effect | CCCCCCCCCCCCCCOc1cc(OCCCCCC(=O)NCCC(=O)Nc2cc(C(=O)Nc3cn(C)c(C(=O)Nc4cn(C)c(C(=O)Nc5cc(C(=O)NCCCC(=O)Nc6cc(C(=O)Nc7cc(C(=O)Nc8cc(C(=O)Nc9cc(C(=O)NCCCN(C)C)n(C)c9)n(C)c8)n(C)c7)n(C)c6)n(C)c5)n4)n3)n(C)c2)cc(O)c1C(=O)O | – | – |
| Dose-dependent effect | CCCCCCCCCCCCCCCc1cccc(O)c1C(=O)O | – | – |

Reference: ChEMBL document CHEMBL4190249, “Antiproliferative and apoptotic activities of sequence-specific histone acetyltransferase inhibitors” (Eur J Med Chem, 2017)
